One assay relates to M.tuberculosis H37Rv. The assay is described as follows: MIC, agar dilution method. Format: cell-based, Mycobacterium tuberculosis. Background: In agar dilution, organisms are placed on agar that contains the substance at set levels.
Assay [1] relates to M.tuberculosis H37Rv INHr. The assay is described as follows: MIC, agar dilution method. The format is cell-based, Mycobacterium tuberculosis.
The test system of assay [2] is M.tuberculosis H37Rv RFPr. The assay can be described thus: MIC, agar dilution method. Format: cell-based, Mycobacterium tuberculosis.
The next assay concerns M.bovis BCG Tokyo. The assay can be described thus: MIC, agar dilution method. The format is cell-based.
Another assay relates to M.avium Flamingo. The assay can be described thus: MIC, agar dilution method. The format is cell-based.
Assay [3] concerns M.intracellulare ATCC15984. The assay is described as follows: MIC, agar dilution method. The format is cell-based.
A further assay deals with M.aurum. The assay can be described thus: MIC, agar dilution method. The format is cell-based.
Another assay concerns M.fortuitum NIHJ1615. The assay is described as follows: MIC, agar dilution method. The format is cell-based.
For a further assay, the system named is M.smegmatis Takeo. The assay is described as follows: MIC, agar dilution method. Format: cell-based.
The test system of the next assay is nonreplicating Mtb. The assay can be described thus: Killing of nonreplicating bacteria, Wayne low oxygen model. Format: cell-based, Mycobacterium tuberculosis. In a few lines:
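Aerobic preculture diluted 100-fold into tubes sealed with rubber septa, degassed with N₂ and held anaerobically for 24 days, into nonreplicating phase 2 of a modified Wayne model. Test compound in degassed solution was added and incubation continued for 96 h. Suspensions were then diluted and plated, grown aerobically at 37 °C, and colonies counted.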

A further assay has as its system bacterial growth. The assay can be described thus: In vitro rescue studies with vitamin K supplementation. Format: cell-based. The note with it: 22a ~2μM; vitamin K even at 400 μM.
Another assay relates to DosS or DosR. The assay can be described thus: DosS/DosR upregulation. Format: cell-based, Mycobacterium tuberculosis. The conditions noted are these: unpublished data.
The mark [4] stands for this setting: 10 μg/mL, 96 h exposure after 24 days anaerobic.
Setting [5] is: Mycobacterium tuberculosis, H37RV.
Where [6] appears, read: Mycobacterium tuberculosis variant bovis BCG, BCG.
Where [7] appears, read: Mycobacterium intracellulare, ATCC15984.

SMILES strings stand for the structures. Converted amounts (≈) assume the structure as drawn.

As usually defined, the MIC is the lowest concentration found to suppress growth. Read a low MIC as greater potency. `C=CCN(C)CCCCCCCCOc1ccc(C(=O)c2ccc(Cl)cc2)c(O)c1` [22a, allylaminomethanone-A]: the MIC against M.tuberculosis H37Rv (M.tuberculosis H37Rv, agar dilution) is 1.0 µg/mL (≈ 2.33 µM); in assay [1] (M.tuberculosis H37Rv INHr, agar dilution) it was 1.5 µg/mL (≈ 3.49 µM); in assay [2] (M.tuberculosis H37Rv RFPr, agar dilution) it was 1.5 µg/mL (≈ 3.49 µM); with M.bovis BCG Tokyo (M.bovis BCG Tokyo, agar dilution) it was 3.1 µg/mL (≈ 7.21 µM); in the assay with M.avium Flamingo (M.avium Flamingo, agar dilution), 6.3 µg/mL (≈ 14.7 µM); in assay [3] (M.intracellulare ATCC15984, agar dilution), 6.3 µg/mL (≈ 14.7 µM). Besides, the figures for the MIC in the assay on M.aurum, in the assay with M.fortuitum NIHJ1615 and against M.smegmatis Takeo were 6.3 µg/mL (≈ 14.7 µM), 12.5 µg/mL (≈ 29.1 µM) and 12.5 µg/mL (≈ 29.1 µM), respectively. Besides, the “more effective in killing nonreplicating bacteria than ethambutol” value in the assay with nonreplicating Mtb (setting [4]) was 320 fold. Also, the “more effective in killing nonreplicating bacteria than isoniazid” value in the assay with nonreplicating Mtb (setting [4]) came out at 180 fold. The “more effective in killing nonreplicating bacteria than rifampicin” value in the assay with nonreplicating Mtb (setting [4]) is 3 fold. Moreover, the “colonies after treatment of nonreplicating Mtb” value in the assay on nonreplicating Mtb (50 μg/mL, 96 h exposure) is “no countable colonies”. In addition, in the assay with bacterial growth, the “rescue of bacterial growth by supplementation with vitamin K” value is given as “not completely rescued”. Besides, in the assay on DosS or DosR, the “upregulation of DosS or DosR” value was “did not upregulate”.
Consider `NNC(=O)c1ccncc1` [INH, isoniazid], for which the MIC is 0.1 µg/mL (≈ 0.729 µM) with M.tuberculosis H37Rv (setting [5]); greater than 25 µg/mL in assay [1] (setting [5]); 0.05 µg/mL (≈ 0.365 µM) in assay [2] (setting [5]); 0.1 µg/mL (≈ 0.729 µM) against M.bovis BCG Tokyo (setting [6]); greater than 25 µg/mL in the assay on M.avium Flamingo (Mycobacterium avium); 12.5 µg/mL (≈ 91.1 µM) in assay [3] (setting [7]).
With `CO[C@H]1/C=C/O[C@@]2(C)Oc3c(C)c(O)c4c(O)c(c(/C=N/N5CCN(C)CC5)c(O)c4c3C2=O)NC(=O)/C(C)=C\C=C\[C@H](C)[C@H](O)[C@@H](C)[C@@H](O)[C@@H](C)[C@H](OC(C)=O)[C@@H]1C` [RFP, rifampicin], the MIC is 0.2 µg/mL (≈ 0.243 µM) against M.tuberculosis H37Rv (setting [5]); greater than 25 µg/mL in assay [2] (setting [5]); 0.1 µg/mL (≈ 0.122 µM) against M.bovis BCG Tokyo (setting [6]); 3.1 µg/mL (≈ 3.77 µM) with M.avium Flamingo (Mycobacterium avium); 3.1 µg/mL (≈ 3.77 µM) in assay [3] (setting [7]).

The record behind these values is paper PMC5378063 (Medicinal chemistry (Shariqah (United Arab Emirates)), 2009).
